Data set [1] can be described thus: Half-life at pH 7.4 in rat 10% brain homogenate. Type of data set: ADME. The gist of the method:
(§1)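 Fresh rat whole blood, or rat brain homogenized to 10% (w/v) in pH 7.4 phosphate buffer (1/20 M), spiked from DMSO stock to 40 μM final and held at 37 °C. Timed samples were extracted three times with 8% DMSO in acetonitrile, centrifuged, filtered and analyzed by HPLC. Pseudo-first-order rate constants came from log peak height versus time. Values are means of two determinations.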

A short description of data set [2]: Half-life at pH 7.4 in rat blood. It counts as ADME, organism-based. The essentials: as §1
Data set [3] is described as follows: Half-life in phosphate buffer (0.05 M, mu = 0.15) at 30 degree Celsius with pH 6.07. It counts as ADME. The essentials: (§2)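 DMSO stock added to 10 mL phosphate buffer (0.05 M, μ = 0.15) at the stated pH. Timed samples were analyzed by HPLC, with UV detection at 360 nm for dihydro CDS forms and 260 nm for quaternary salts. Pseudo-first-order disappearance rate constants came from linear regression of log peak height versus time, and half-lives were derived from them.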

Data set [4] is described as follows: Half-life in phosphate buffer (0.05 M, mu = 0.15) at 30 degree Centigrade with pH 6.88. Type of data set: ADME. The gist of the method: as §2
Data set [5] can be described thus: Half-life in phosphate buffer (0.05 M, mu = 0.15) at 30 degree Celsius with pH 7.43. It counts as ADME. The essentials:
as §2

A short description of data set [6]: Half-life in phosphate buffer (0.05 M, mu = 0.15) at 30 degree Celsius with pH 7.73. Type of data set: ADME. The essentials: as §2
A short description of data set [7]: Half-life in phosphate buffer (0.05 M, mu = 0.15) at 30 degree Celsius with pH 8.05. Type of data set: ADME. The essentials:
as §2

Data set [8] in a line: Lipophilicity was determined by reversed-phase HPLC. The settings on record: extrapolated to 100% water.
Data set [9] is described as follows: Half-life at pH 7.4 in human blood. It counts as ADME, organism-based. The essentials: (§3)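 Freshly collected rabbit or human whole blood, spiked from DMSO stock to 40 μM final and kept at 37 °C. Timed samples were extracted three times with 8% DMSO in acetonitrile, centrifuged, filtered and analyzed by HPLC. Pseudo-first-order rate constants came from linear regression of log peak height versus time.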

Data set [10] in a line: Half-life at pH 7.4 in rabbit blood. It counts as ADME, organism-based, Oryctolagus cuniculus. The gist of the method:
as §3

Data set [11] is described as follows: Half-life in phosphate buffer (0.05 M, mu = 0.15) at 30 degree Celsius and pH 6.15. It counts as ADME. The gist of the method: as §2
Data set [12] can be described thus: Half-life in phosphate buffer (0.05 M, mu = 0.15) at 30 degree Celsius and pH 6.93. It counts as ADME. The essentials:
as §2

The nature of data set [13]: Half-life in phosphate buffer (0.05 M, mu = 0.15) at 30 degree Celsius and pH 7.45. Type of data set: ADME. The gist of the method: as §2
A short description of data set [14]: Half-life in phosphate buffer (0.05 M, mu = 0.15) at 30 degree Celsius with pH 7.79. Type of data set: ADME. The gist of the method: as §2
Data set [15] can be described thus: Second-order oxidation rate constant determined using ferricyanide. Type of data set: ADME. The essentials:
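Chemical oxidation with ferricyanide was run under pseudo-first-order conditions, with Fe(CN)6^3- in large excess over the CDS and pH held constant. Pseudo-first-order rates were measured at several ferricyanide concentrations, and the second-order constant (M^-1 s^-1) was derived from them.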

Data set [16] is described as follows: Half-life in phosphate buffer (0.05 M, mu = 0.15) at 30 degree Celsius with pH 8.14. It counts as ADME. The gist of the method: as §2
Data set [17] can be described thus: Half-life in phosphate buffer (0.05 M, mu = 0.15) at 30 degree Celsius with pH 6.15. Type of data set: ADME. The essentials:
as §2

A short description of data set [18]: Half-life in phosphate buffer (0.05 M, mu = 0.15) at 30 degree Celsius with pH 6.93. Type of data set: ADME. The essentials: as §2
Data set [19] in a line: Half-life in phosphate buffer (0.05 M, mu = 0.15) at 30 degree Celsius with pH 7.45. Type of data set: ADME. The gist of the method:
as §2

The next data set is filed under the species Homo sapiens. As to the kind of experiment: Half-life at pH 7.4 in human blood; Compound insoluble. Type of data set: ADME, organism-based. The essentials: as §3
The species named for data set [20] is Oryctolagus cuniculus. The data set can be described thus: Half-life at pH 7.4 in rabbit blood; Compound insoluble. It counts as ADME, organism-based. The gist of the method: as §3
Data set [21] is described as follows: (§4) Concentration of compound after 5 minutes in rabbit blood. It counts as ADME, organism-based, Oryctolagus cuniculus.
The nature of data set [22]: Concentration of compound after 10 minutes in rabbit blood. It counts as ADME, organism-based, Oryctolagus cuniculus.
For data set [23], the species on record is Rattus norvegicus. The data set can be described thus: Concentration of compound after 3 minutes in rat blood. It counts as functional, organism-based.
Data set [24] is filed under the species Oryctolagus cuniculus. The data set can be described thus: Concentration of compound after 10 min in rabbit brain. Type of data set: functional, organism-based. The essentials:
(§5)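 Oxacillin at 20 mg/kg, or an equimolar dose of its CDS, given i.v. to male Sprague-Dawley rats (tail vein) or male New Zealand albino rabbits (ear vein). Vehicle was water/ethanol/propylene glycol at 20 mg/mL. Samples were rat trunk blood after decapitation or rabbit ear-vein blood, with brain removed and frozen. Oxacillin was assayed by B. subtilis ATCC 6633 paper-disk diffusion and by HPLC. Values are means of two determinations.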

The species entered for data set [25] is Oryctolagus cuniculus. The description is as §4. Type of data set: functional, organism-based. The gist of the method: as §5
For data set [26], the species on record is Oryctolagus cuniculus. The data set can be described thus: Concentration of compound after 5 minutes in rabbit brain. Type of data set: functional, organism-based. The essentials:
as §5

The species named for data set [27] is Oryctolagus cuniculus. The data set can be described thus: Concentration of compound after 10 min in rabbit blood. It counts as functional, organism-based. The essentials: as §5
The species entered for data set [28] is Rattus norvegicus. The data set can be described thus: Concentration of compound after 3 minutes in rat brain. It counts as functional, organism-based. The essentials:
as §5

Take `Cc1onc(-c2ccccc2Cl)c1C(=O)NC1C(=O)N2C1SC(C)(C)[C@@H]2C(=O)OCOC(=O)c1ccc[n+](C)c1.[I-]` (some centres not stated): the half-life (commonly the time needed for the level to fall by half in the phase considered) was 1.1 min in [1]; 0.6 min in data set [2]; 56 min in data set [3]; 11.3 min in data set [4]; 3.5 min in [5]; 2.1 min in [6]. For the same compound, the half-life in [7] turned out to be 1 min.
For `COc1cccc(OC)c1C(=O)N[C@@H]1C(=O)N2[C@@H]1SC(C)(C)[C@@H]2C(=O)[O-].[Na+]`, the Log k in data set [8] was 0.658.
Consider `Cc1onc(-c2c(Cl)cccc2Cl)c1C(=O)NC1C(=O)N2C1SC(C)(C)[C@@H]2C(=O)[O-].[Na+]` (some centres not stated), for which the Log k in [8] was 2.435.
Consider `COc1cccc(OC)c1C(=O)NC1C(=O)N2C1SC(C)(C)[C@@H]2C(=O)OCOC(=O)C1=CN(C)C=CC1` (some centres not stated), for which the half-life in [9] amounted to 116 min; in data set [10], 10.7 min; in [1], 8 min; in data set [2] it was 0.2 min; in data set [11], 130 min; in data set [12], 238 min. Further, the values for the half-life in [13], in data set [14] and in [16] were 134 min, 103 min and 55.7 min, respectively. For the same compound, the ko in data set [15] is 0.701 M⁻¹ s⁻¹. Also, the Log k in [8] was 2.28.
Consider `Cc1onc(-c2ccccc2Cl)c1C(=O)NC1C(=O)N2C1SC(C)(C)[C@@H]2C(=O)OCOC(=O)C1=CN(C)C=CC1` (some centres not stated), for which the half-life in [1] turned out to be 10 min; in [2], 3.8 min; in data set [17], 350 min; in data set [18], 506 min; in [19], 377 min; in data set [14], 305 min. The compound also yielded a half-life in data set [16] of 165 min. In addition, in data set [15], the ko amounted to 0.36 M⁻¹ s⁻¹. Moreover, the Log k in [8] is given as 3.06.
Consider `Cc1onc(-c2c(Cl)cccc2Cl)c1C(=O)NC1C(=O)N2C1SC(C)(C)[C@@H]2C(=O)OCOC(=O)C1=CN(C)C=CC1` (some centres not stated), for which the half-life was found to be 12.6 min in data set [1]; 4.1 min in data set [2]; 464 min in data set [17]; 1010 min in data set [18]; 1030 min in [19]; 932 min in data set [14]. This compound also registered a half-life in [16] of 598 min. Besides, in data set [15], the ko was 0.23 M⁻¹ s⁻¹. Further, in data set [8], the Log k is recorded as 3.41.
Regarding `COc1cccc(OC)c1C(=O)NC1C(=O)N2C1SC(C)(C)[C@@H]2C(=O)OCOC(=O)c1ccc[n+](C)c1.[I-]` (some centres not stated), the T1/2 entry in the data set filed under Homo sapiens and in the data set filed under Oryctolagus cuniculus [20] was “Insoluble” throughout. The half-life stood at 1.1 min in data set [1]; 1 min in data set [2]; 58.6 min in data set [3]; 12 min in [4]; 3.6 min in data set [5]; 2 min in data set [6]. Besides, the half-life in data set [7] is 1 min.
As to `Cc1onc(-c2c(Cl)cccc2Cl)c1C(=O)NC1C(=O)N2C1SC(C)(C)[C@@H]2C(=O)OCOC(=O)c1ccc[n+](C)c1.[I-]` (some centres not stated), the half-life in data set [1] came to 1 min; in [2] it was 0.7 min; in data set [3], 44.4 min; in data set [4], 14.7 min; in [5] it was 3.9 min; in data set [6] it was 2.9 min.
In [21], `Cc1onc(-c2ccccc2)c1C(=O)N[C@@H]1C(=O)N2[C@@H]1SC(C)(C)[C@@H]2C(=O)[O-].[Na+]` showed a concentration at 5 min of 15.3 µg/mL. Further, in data set [22], the concentration at 10 min came to 9.1 µg/mL. Also, in the data set filed under Rattus norvegicus [23], the Concentration came out at 41.1 µg/mL. The Log k in data set [8] is 1.868.
As to `Cc1onc(-c2ccccc2Cl)c1C(=O)NC1C(=O)N2C1SC(C)(C)[C@@H]2C(=O)[O-].[Na+]` (some centres not stated), the Log k in data set [8] is recorded as 2.097.
Consider `Cc1onc(-c2ccccc2)c1C(=O)NC1C(=O)N2C1SC(C)(C)[C@@H]2C(=O)OCOC(=O)C1=CN(C)C=CC1` (some centres not stated), for which the half-life in data set [9] amounted to 7.5 min; in [10], 23.7 min; in data set [1], 5.4 min; in data set [2] it was 1.1 min; in [17] it was 249 min; in data set [18] it was 277 min. The half-life in data set [19] stood at 196 min; in data set [14] it was 172 min; in [16], 100 min. The ko in data set [15] was found to be 0.48 M⁻¹ s⁻¹. Moreover, the Concentration in the data set filed under Oryctolagus cuniculus [24] was found to be 0.3 µg/mL; in the data set filed under Oryctolagus cuniculus [25], 4.6 µg/mL; in the data set filed under Oryctolagus cuniculus [26], 0.3 µg/mL; in the data set filed under Oryctolagus cuniculus [27], 2.2 µg/mL; in the data set listed under Rattus norvegicus [23], 26.2 µg/mL; in the data set listed under Rattus norvegicus [28], 2.1 µg/mL. In data set [8], the Log k was 2.82.
`Cc1onc(-c2ccccc2)c1C(=O)NC1C(=O)N2C1SC(C)(C)[C@@H]2C(=O)OCOC(=O)c1ccc[n+](C)c1.[I-]` (some centres not stated): the half-life was found to be 1.2 min in data set [1]; 0.7 min in data set [2]; 49 min in data set [3]; 10.3 min in data set [4]; 3.4 min in [5]; 1.9 min in data set [6]. The compound further displayed a half-life in [7] of 1.1 min.

Values taken from ChEMBL document CHEMBL1124554, “Chemical delivery systems for some penicillinase-resistant semisynthetic penicillins” (J Med Chem, 1989).
